Experimental data published in ChEMBL document CHEMBL5236663, “Structure-activity relationship of dibenzylideneacetone analogs against the neglected disease pathogen, Trypanosoma brucei” (Bioorg Med Chem Lett, 2023).
Calls of active or inactive are those of the source. The calls are words filed in the database; no cut-off is given here.

Legend:
Trypanosoma brucei [1] = assay: Antitrypanosomal activity against Trypanosoma brucei Lister 427 assessed as parasite growth inhibition measured after 72 hrs by SYBER green staining based multilabel reader analysis; type: functional, organism-based; details: Lister 427, 72 h
In short: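 Bloodstream-form T. b. brucei Lister 427 were screened first at 4 μM, and compounds giving >50% growth inhibition went on to eight-point dose-response. Viability was read by SYBR green after 72 h, giving EC50. At least three assay replicates were run, each in duplicate, reported as mean ± SD.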

HEK293 = assay: Cytotoxicity against human HEK293 cells assessed as reduction in cell viability at 20 uM measured after 48 hrs by resazurin reagent based multilabel reader analysis; type: toxicity; details: hek293, 48 h
Trypanosoma brucei [2] = assay: Antitrypanosomal activity against Trypanosoma brucei Lister 427 assessed as time required to kill the parasite at 0.5 to 2 uM by hemocytometer cell counting analysis; type: functional; details: dose 0.5-2 µM
In short: (§1)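 Time-to-kill on bloodstream-form Lister 427 parasites. Test compound was used at 1, 2 and 4 μM, and pentamidine at 0.5, 1 and 2 μM. Parasites were counted over time by hemocytometer, with counts normalized to a DMSO negative control. Three replicates, mean ± SD.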

[3] = Selectivity index, ratio of CC50 for cytotoxicity against human HEK293 cells to EC50 for antitrypanosomal activity against Trypanosoma brucei Lister 427; type: toxicity, cell-based; details: read-out: Ratio CC50/EC50
Trypanosoma brucei [4] = assay: Antitrypanosomal activity against Trypanosoma brucei Lister 427 assessed as parasite growth inhibition at 1 uM measured for 6 to 48 hrs by SYBER green staining based multilabel reader analysis; type: functional, organism-based; details: time 6-48 hrs
In short: (§2)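 Washout test on bloodstream-form Lister 427 trypanosomes to tell trypanocidal from trypanostatic action. Compound at 1, 2 or 4 μM was incubated for 6, 4 or 2 h respectively, and the parasites were then washed three times. Regrowth and division were monitored for a further 48 h.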

Trypanosoma brucei [5] = assay: Antitrypanosomal activity against Trypanosoma brucei Lister 427 assessed as parasite growth inhibition at 2 uM measured for 4 to 48 hrs by SYBER green staining based multilabel reader analysis; type: functional, organism-based; details: time 4-48 hrs; in short: as §2
Trypanosoma brucei [6] = assay: Antitrypanosomal activity against Trypanosoma brucei Lister 427 assessed as parasite growth inhibition at 4 uM measured for 2 to 48 hrs by SYBER green staining based multilabel reader analysis; type: functional, organism-based; details: time 2-48 hrs; in short: as §2
Trypanosoma brucei [7] = assay: Antitrypanosomal activity against Trypanosoma brucei Lister 427 assessed as time required to kill the parasite at 1 to 4 uM by hemocytometer cell counting analysis; type: functional; details: dose 1-4 µM; in short: as §1
Trypanosoma brucei [8] = assay: Antitrypanosomal activity against Trypanosoma brucei Lister 427 assessed as time required to kill the parasite at 2 to 4 uM by hemocytometer cell counting analysis; type: functional; details: dose 2-4 µM; in short: as §1

Row | SMILES | EC50 (Trypanosoma brucei [1]) [µM] | CC50 (HEK293) [µM] | other results
1 | COc1cc(/C=C2\CCC/C(=C\c3cc(OC)cc(OC)c3)C2=O)cc(OC)c1 | > 4 | 3.7 | –
2 | O=C(/C=C/c1ccc(F)cc1)/C=C/c1ccc(F)cc1 | 1.42 | 7.64 | –
3 | O=C(CCc1ccccc1Cl)CCc1ccccc1Cl | > 4 | > 20 | –
4 | COc1cc(/C=C/C(=O)/C=C/c2cc(OC)c(OC)c(OC)c2)cc(OC)c1OC | 0.36 | 0.3 | –
5 | COc1ccc(/C=C/C(=O)CC(=O)/C=C/c2ccc(OC)c(OC)c2)cc1OC [TETRAMETHOXYCURCUMIN] | > 4 | > 20 | –
6 | COc1cc(/C=C/C(=O)/C=C/c2ccc(O)c(OC)c2)ccc1O | 0.84 | 9.74 | –
7 | COc1ccc(CCC(=O)CCc2ccc(OC)c(OC)c2)cc1OC | > 4 | > 20 | –
8 | COc1ccc(/C=C/C(=O)/C=C/c2ccccc2)cc1 | > 4 | 5.49 | –
9 | COc1ccc(CCC(O)CCc2ccc(OC)c(OC)c2)cc1OC | > 4 | > 20 | –
10 | COc1cc(/C=C/C(=O)/C=C/c2cc(OC)cc(OC)c2)cc(OC)c1 | 0.24 | 1.45 | –
11 | Cc1ccc(/C=C/C(=O)/C=C/c2ccccc2)cc1 | 3.74 | – | –
12 | COc1ccc(/C=C/C(=O)/C=C/c2ccc(O)c(O)c2)cc1 | 0.41 | 6.61 | –
13 | COc1ccc(/C=C/C(=O)/C=C/c2ccc(OC)cc2)cc1 | > 4 | > 20 | –
14 | Cc1ccc(CCC(O)CCc2ccc(C)cc2)cc1 | > 4 | > 20 | –
15 | COc1cc(/C=C/C(=O)/C=C/c2ccccc2)ccc1O | 0.66 | 5.63 | –
16 | COc1ccc(/C=C/C(=O)CC(=O)/C=C/c2ccc(OC)cc2OC)c(OC)c1 | > 4 | – | –
17 | CN(C)c1ccc(/C=C/C(=O)/C=C/c2ccccc2)cc1 | > 4 | 9.79 | –
18 | O=C(/C=C/c1ccccc1)/C=C/c1cccc(O)c1 | 0.29 | 5.79 | –
19 | COc1cc(CCC(O)CCc2cc(OC)c(OC)c(OC)c2)cc(OC)c1OC | > 4 | > 20 | –
20 | N=C(N)c1ccc(OCCCCCOc2ccc(C(=N)N)cc2)cc1 [PENTAMIDINE] | 0.012 | > 4 | Time (Trypanosoma brucei [2]): >30 h
21 | COc1cccc(/C=C/C(=O)CC(=O)/C=C/c2cccc(OC)c2)c1 | > 4 | > 20 | –
22 | O=C(/C=C/c1ccc(C(F)(F)F)cc1)CC(=O)/C=C/c1ccc(C(F)(F)F)cc1 | > 4 | > 20 | –
23 | COc1cc(CCC(=O)CCc2cc(OC)c(OC)c(OC)c2)cc(OC)c1OC | > 4 | > 20 | –

Row | SMILES | EC50 (Trypanosoma brucei [1]) [µM] | CC50 (HEK293) [µM] | other results
24 | Cc1ccc(CCC(=O)CCc2ccc(C)cc2)cc1 | > 4 | > 20 | –
25 | O=C(/C=C/c1ccccc1Cl)/C=C/c1ccccc1Cl | 0.31 | 4.27 | selectivity ratio [3]: > 10
26 | O=C(/C=C/c1ccccc1)/C=C/c1ccc(C(F)(F)F)cc1 | 2.51 | > 20 | –
27 | O=C(/C=C/c1ccccc1)CC(=O)/C=C/c1ccccc1 | > 4 | > 20 | –
28 | OC(CCc1ccccc1Cl)CCc1ccccc1Cl | > 4 | > 20 | –
29 | O=C(/C=C/c1ccc(Cl)c(Cl)c1)CC(=O)/C=C/c1ccc(Cl)c(Cl)c1 | > 4 | > 20 | –
30 | O=C(/C=C/c1ccccc1)/C=C/c1ccc(O)c(O)c1 | 0.37 | 5.54 | –
31 | O=C(/C=C/c1cccc(Br)c1)/C=C/c1cccc(Br)c1 | > 4 | > 20 | –
32 | O=C1/C(=C/c2ccccc2F)CNC/C1=C\c1ccccc1F | 0.2 | 3.58 | –
33 | OC(CCc1cccc(Br)c1)CCc1cccc(Br)c1 | > 4 | > 20 | –
34 | O=C(CCc1cccc(Br)c1)CCc1cccc(Br)c1 | > 4 | > 20 | –
35 | O=C(/C=C/c1ccccc1)/C=C/c1cccc([N+](=O)[O-])c1 | 0.2 | 2.88 | Activity (Trypanosoma brucei [4]): Active; Activity (Trypanosoma brucei [5]): Active; Activity (Trypanosoma brucei [6]): Active; Time (Trypanosoma brucei [7]): <24 h; Time (Trypanosoma brucei [8]): <6 h
36 | O=C(/C=C/c1ccccc1)/C=C/c1ccc(Cl)c(Cl)c1 | 2.15 | 11.3 | –
37 | COc1cc(/C=C/C(=O)CC(=O)/C=C/c2ccc(O)c(OC)c2)ccc1O [CURCUMIN] | 1.78 | 5.56 | –
38 | O=C(/C=C/c1ccccc1)/C=C/c1ccc(O)cc1 | 1.25 | 5.85 | –
39 | COc1cc(/C=C/C(=O)CC(=O)/C=C/c2cc(OC)c(OC)c(OC)c2)cc(OC)c1OC | 3.99 | – | –
40 | COc1cccc(/C=C/C(=O)/C=C/c2cccc(OC)c2)c1 | > 4 | > 20 | –
41 | O=C(/C=C/c1ccccc1)/C=C/c1ccc(Br)cc1 | 2.33 | 7.05 | –
42 | O=C(/C=C/c1ccccc1)/C=C/c1ccc(Cl)cc1 | 1.93 | > 20 | –
43 | Cc1ccc(/C=C/C(=O)/C=C/c2ccc(C)cc2)cc1 | > 4 | > 20 | –
44 | COc1ccc(/C=C/C(=O)/C=C/c2ccc(OC)c(OC)c2)cc1OC | 0.42 | 4.55 | selectivity ratio [3]: > 10
45 | O=C(/C=C/c1cccc(O)c1)CC(=O)/C=C/c1cccc(O)c1 | 3.29 | 6.73 | –
